Laboratory results taken from ChEMBL document CHEMBL1926589, “2-Anilinonicotinyl linked 2-aminobenzothiazoles and [1,2,4]triazolo[1,5-b] [1,2,4]benzothiadiazine conjugates as potential mitochondrial apoptotic inducers” (Bioorg Med Chem, 2011).
The source made the active and inactive calls. The calls are words filed in the database; no cut-off is given here.

Legend:
HL-60 [1] = assay: Induction of apoptosis in human HL60 cells assessed as late apoptotic cells at 1 uM after 24 hrs using Annexin V-FITC and propidium iodide staining by flow cytometry relative to control; format: functional
In short: (§1)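 HL-60 cells (1 x 10^5 per 1.5 mL) treated 24 h, washed twice in PBS and stained in binding buffer with annexin V-FITC and PI. Flow cytometry with FITC in FL-1 (530 nm) and PI in FL-2 (585 nm), using quadrant statistics: lower right taken as apoptotic, upper right as post-apoptotic necrotic. Representative of three independent experiments.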

HL-60 [2] = assay: Induction of apoptosis in human HL60 cells assessed as non-viable necrotic cells at 1 uM after 24 hrs using Annexin V-FITC and propidium iodide staining by flow cytometry relative to control; format: functional; in short: as §1
HL-60 [3] = assay: Induction of apoptosis in human HL60 cells assessed as early apoptotic cells at 1 uM after 24 hrs using Annexin V-FITC and propidium iodide staining by flow cytometry relative to control; format: functional; in short: as §1
DU-145 = assay: Growth inhibition of human DU145 cells at 10 uM by sulforhodamine B assay; format: functional; settings: read-out: GI
In short: (§2)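 Single-dose 10 µM screen by sulforhodamine B assay, reported as percent inhibition of cell proliferation. Cells grown in medium with 10% heat-inactivated FBS at 37 °C, 5% CO2, and treated at about 70% confluence or in log phase. Compounds dissolved in DMSO; controls received vehicle (<0.5% v/v).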

[4] = Growth inhibition of human 502713 cells at 10 uM by sulforhodamine B assay; format: functional; settings: read-out: GI; in short: as §2
SiHa [5] = assay: Growth inhibition of human SiHa cells after 48 hrs by MTT assay; format: functional, cell-based
SiHa [6] = assay: Growth inhibition of human SiHa cells at 10 uM by sulforhodamine B assay; format: functional; settings: read-out: GI; in short: as §2
A549 = assay: Growth inhibition of human A549 cells at 10 uM by sulforhodamine B assay; format: functional; settings: read-out: GI; in short: as §2
HL-60 [7] = assay: Growth inhibition of human HL60 cells after 48 hrs by MTT assay; format: functional, cell-based; settings: HL-60, 48 h
IMR-32 = assay: Growth inhibition of human IMR32 cells at 10 uM by sulforhodamine B assay; format: functional; settings: read-out: GI; in short: as §2
HEp-2 = assay: Growth inhibition of human Hep2 cells at 10 uM by sulforhodamine B assay; format: functional; settings: read-out: GI; in short: as §2
SW-620 = assay: Growth inhibition of human SW620 cells at 10 uM by sulforhodamine B assay; format: functional; settings: read-out: GI; in short: as §2
OVCAR-5 = assay: Growth inhibition of human OVCAR5 cells at 10 uM by sulforhodamine B assay; format: functional; settings: read-out: GI; in short: as §2
HCT-15 = assay: Growth inhibition of human HCT15 cells at 10 uM by sulforhodamine B assay; format: functional; settings: read-out: GI; in short: as §2
[8] = Therapeutic ratio of IC50 for african green monkey CV1 cells to IC50 for human HL60 cells; format: ADME, cell-based, HL-60; settings: CV1 cells and HL60 cells, read-out: Ratio IC50
CV-1 = assay: Growth inhibition of african green monkey CV1 cells after 48 hrs by MTT assay; format: cell-based; settings: Chlorocebus aethiops, CV-1, 48 h
SK-N-SH = assay: Growth inhibition of human SK-N-SH cells at 10 uM by sulforhodamine B assay; format: functional; settings: read-out: GI; in short: as §2
HL-60 [9] = assay: Induction of apoptosis in human HL60 cells assessed as DNA ladder formation at 10 uM after 24 hrs by agarose gel electrophoresis; format: functional, cell-based
In short: (§3)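 Cells treated 24 h, then 2 x 10^6 cells lysed (Triton X-100 buffer, pH 8.0) with RNase at 37 °C for 90 min and proteinase-K at 50 °C for 1 h. DNA phenol/chloroform-extracted and ethanol-precipitated, then run on 1.8% agarose at 50 V for 1.5 h in TAE. Ladders viewed under UV.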

HL-60 [10] = assay: Induction of NO production in human HL60 cells at 1 uM after 24 hrs using DAF-2DA fluorescent dye based flow cytometric analysis; format: functional, cell-based
In short: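 HL-60 cells (1 x 10^5 per 1.5 mL) preloaded 30 min with 10 µM DAF-2-DA before treatment. After 24 h exposure, cells were washed and read by flow cytometry in FL-1 as NO-positive population. Mean ± SD of three independent experiments.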

HL-60 [11] = assay: Induction of apoptosis in human HL60 cells assessed as caspase9 activation using LEHD-AMC as substrate at 1 uM after 24 hrs by fluorimetry relative to control; format: functional
In short: (§4)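 HL-60 cells (2 x 10^6) treated 24 h, washed and lysed. Caspase-3, -8 and -9 activities in lysates measured fluorometrically with a commercial caspase fluorescent assay kit. Two independent experiments, each in duplicate.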

HL-60 [12] = assay: Cell cycle arrest in human HL60 cells assessed as accumulation at sub-G0 phase measuring DNA damage at 1 uM after 24 hrs using propidium iodide staining by flow cytometry (reference value: 1%); format: functional
In short: (§5)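 HL-60 cells (1 x 10^5 per 1.5 mL) treated 24 h, then fixed in 70% cold ethanol at −20 °C overnight. RNase digestion (400 µg/ml) at 37 °C for 45 min, then propidium iodide (10 µg/ml) for 30 min. Flow cytometry on 10,000 events, FL2-A vs FL2-W, with doublet discrimination. Sub-G0 (hypodiploid) peak taken as apoptotic cells. Mean ± SD of three independent experiments.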

HL-60 [13] = assay: Induction of apoptosis in human HL60 cells assessed as DNA ladder formation at 1 uM after 24 hrs by agarose gel electrophoresis; format: functional, cell-based; in short: as §3
HL-60 [14] = assay: Inhibition of NF-kappaB expression in human HL60 cells at 1 uM after 24 hrs by Western blotting; format: functional, cell-based
In short: (§6)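 HL-60 cells treated 24 h and lysed in RIPA buffer on ice; protein measured by Bradford against a BSA standard. 50 µg resolved by SDS-PAGE and transferred to PVDF, blocked in 5% milk/TBST, then primary antibodies 1:1000 for 2 h and HRP secondary 1:1000 for 1 h. ECL detection with β-actin as loading control; bands quantified by densitometry.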

HL-60 [15] = assay: Cell cycle arrest in human HL60 cells assessed as accumulation at G2/M phase at 1 uM after 24 hrs using propidium iodide staining by flow cytometry; format: functional, cell-based; in short: as §5
HL-60 [16] = assay: Induction of apoptosis in human HL60 cells assessed as increase of reactive oxygen species level at 1 uM after 24 hrs using DCFH-DA fluorescent dye based flow cytometric analysis relative to control; format: functional
In short: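 HL-60 cells (1 x 10^5 per 1.5 mL) treated 24 h, then loaded with 10 µM H2DCFDA for 30 min at 37 °C. Washed twice in PBS and read in FL-1 (530 nm). Percentage of DCF-positive cells determined; mean ± SD of three experiments.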

SiHa [17] = assay: Induction of apoptosis in human SiHa cells assessed as DNA ladder formation at 10 uM after 24 hrs by agarose gel electrophoresis; format: functional, cell-based; in short: as §3
HL-60 [18] = assay: Induction of apoptosis in human HL60 cells assessed as PARP cleavage at 1 uM after 24 hrs by Western blotting; format: functional, cell-based; in short: as §6
HL-60 [19] = assay: Induction of apoptosis in human HL60 cells assessed as caspase3 activation using DEVD-AFC as substrate at 1 uM after 24 hrs by fluorimetry relative to control; format: functional; in short: as §4
HL-60 [20] = assay: Cell cycle arrest in human HL60 cells assessed as accumulation at S phase at 1 uM after 24 hrs using propidium iodide staining by flow cytometry; format: functional, cell-based; in short: as §5
HL-60 [21] = assay: Inhibition of Bcl-2 expression in human HL60 cells at 1 uM after 24 hrs by Western blotting; format: functional, cell-based; in short: as §6
HeLa = assay: Induction of apoptosis in human HeLa cells assessed as DNA ladder formation at 10 uM after 24 hrs by agarose gel electrophoresis; format: functional, cell-based; in short: as §3
HL-60 [22] = assay: Induction of apoptosis in human HL60 cells assessed as caspase8 activation using IETD-AFC as substrate at 1 uM after 24 hrs by fluorimetry relative to control; format: functional; in short: as §4
HL-60 [23] = assay: Cell cycle arrest in human HL60 cells assessed as accumulation at G1 phase at 1 uM after 24 hrs using propidium iodide staining by flow cytometry; format: functional, cell-based; in short: as §5

Row | IC50 (HL-60 [7]) [nM] | SMILES | Activity (HL-60 [1]) [%] | Activity (HL-60 [2]) [%] | Activity (HL-60 [3]) [%] | inhibition of growth at 10 µM (DU-145) [%] | inhibition of growth at 10 µM [4] [%] | IC50 (SiHa [5]) [nM] | inhibition of growth at 10 µM (SiHa [6]) [%] | inhibition of growth at 10 µM (A549) [%] | inhibition of growth at 10 µM (IMR-32) [%] | inhibition of growth at 10 µM (HEp-2) [%] | inhibition of growth at 10 µM (SW-620) [%] | inhibition of growth at 10 µM (OVCAR-5) [%] | inhibition of growth at 10 µM (HCT-15) [%] | selectivity ratio [8] | IC50 (CV-1) [nM] | inhibition of growth at 10 µM (SK-N-SH) [%] | also measured
1 |  | CC[C@@]1(O)C(=O)OCc2c1cc1n(c2=O)Cc2cc3ccccc3nc2-1 [CAMPTOTHECIN] | 11 | 52 | 17 |  |  |  |  |  |  |  |  |  |  |  |  |  | 
2 | 400 | O=C(Nc1nc2ccc([N+](=O)[O-])cc2s1)c1cccnc1Nc1ccc(Cl)cc1 |  |  |  | 52 | 63 | > 50000 | 53 | 83 | 45 | 69 | 65 | 26 | 66 | 2 | 800 | 48 | 
3 | 700 | COc1ccc(Nc2ncccc2C(=O)Nc2nc3ccc([N+](=O)[O-])cc3s2)cc1 | 3 | 14 | 7 | 32 | 59 | 28000 | 66 | 3 | 55 | 5 | 64 | 52 | 47 | 14 | 10000 | 64 | Activity (HL-60 [9]): Active; Activity (HL-60 [10]): inactive; Activity (HL-60 [11]): inactive; Activity (HL-60 [12]): 22%; Activity (HL-60 [13]): Active; inhibition (HL-60 [14]): inactive; Activity (HL-60 [15]): inactive; Activity (HL-60 [16]): 44%; Activity (SiHa [17]): inactive; Activity (HL-60 [18]): Active; Activity (HL-60 [19]): inactive; Activity (HL-60 [20]): inactive; inhibition (HL-60 [21]): inactive; Activity (HeLa): inactive; Activity (HL-60 [22]): inactive; Activity (HL-60 [23]): inactive
4 |  | COc1ccc(Nc2ncccc2-c2nc3n(n2)S(=O)(=O)c2ccccc2N3C)cc1 |  |  |  | 8 | 13 |  | 11 | 70 | 15 | 13 | 24 | 4 | 0 |  |  | 20 | 
5 |  | COc1ccc2nc(NC(=O)c3cccnc3Nc3ccc(F)cc3)sc2c1 |  |  |  | 32 | 2 |  | 35 | 5 | 2 | 32 | 21 | 3 | 0 |  |  | 24 | 
6 |  | O=S1(=O)c2ccccc2N(c2ccccc2)c2nc(-c3cccnc3Nc3ccccc3)nn21 |  |  |  | 10 | 21 |  | 23 | 0 | 56 | 0 | 23 | 3 | 0 |  |  | 20 | 
